pIC50: −log10 of the molar value. ≈ marks a conversion by molar mass, not a printed value. Calls of active or inactive are those of the source. The calls are words filed in the database; no cut-off is given here.
Key:
HepG2 = assay: Antitumor activity against human HepG2 cells assessed as inhibition of cell growth measured after 48 hrs by MTT assay; format: functional, cell-based; conditions: HepG2, 48 h
How it was run: (§1)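 MTT assay; cells seeded in 96-well plates, exposed 48 h to freshly prepared compound at five concentrations, four replicate wells each; MTT (5 mg/mL) added for 4 h, formazan dissolved in DMSO, absorbance at 490 nm. IC50 by nonlinear regression; mean of three independent experiments.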

[1] = Toxicity in iv dosed ICR mouse measured for 14 days; format: organism-based; conditions: in vivo, time 14 day
HEK293 = assay: Cytotoxicity against human HEK293 cells assessed as reduction in cell viability measured after 48 hrs by MTT assay; format: cell-based; conditions: HEK293, 48 h; how it was run: as §1
HCT-116 = assay: Antitumor activity against human HCT-116 cells assessed as inhibition of cell growth measured after 48 hrs by MTT assay; format: functional, cell-based; conditions: HCT-116, 48 h; how it was run: as §1
[2] = target: T1, DNA topoisomerase 1 (Homo sapiens) (UniProt P11387); assay: Inhibition of human recombinant Topoisomerase 1 using supercoiled pBR322 DNA as substrate at 100 uM incubated for 30 mins by ethidium bromide staining based agarose gel electrophoresis
T1 sequence (whole entry): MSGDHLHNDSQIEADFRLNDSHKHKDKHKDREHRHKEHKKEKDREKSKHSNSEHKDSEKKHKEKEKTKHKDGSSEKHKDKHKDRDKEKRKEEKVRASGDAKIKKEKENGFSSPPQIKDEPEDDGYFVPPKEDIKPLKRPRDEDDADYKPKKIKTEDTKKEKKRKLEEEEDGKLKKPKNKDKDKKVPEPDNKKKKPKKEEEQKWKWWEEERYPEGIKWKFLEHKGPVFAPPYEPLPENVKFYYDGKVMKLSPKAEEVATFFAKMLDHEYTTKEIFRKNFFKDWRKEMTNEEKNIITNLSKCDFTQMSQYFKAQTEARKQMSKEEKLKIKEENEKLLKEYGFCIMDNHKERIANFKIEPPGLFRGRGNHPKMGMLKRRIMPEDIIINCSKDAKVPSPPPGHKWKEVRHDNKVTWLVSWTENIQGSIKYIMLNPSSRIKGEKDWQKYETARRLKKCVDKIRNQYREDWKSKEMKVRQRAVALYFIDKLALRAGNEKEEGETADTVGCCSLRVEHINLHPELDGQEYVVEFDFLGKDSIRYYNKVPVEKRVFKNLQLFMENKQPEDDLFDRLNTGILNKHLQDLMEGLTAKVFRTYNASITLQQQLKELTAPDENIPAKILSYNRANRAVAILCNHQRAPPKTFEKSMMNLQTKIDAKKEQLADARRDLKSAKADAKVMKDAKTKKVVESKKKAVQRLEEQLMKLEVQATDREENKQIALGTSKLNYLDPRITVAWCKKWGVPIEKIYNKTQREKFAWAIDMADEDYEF
How it was run: (§2)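 Cell-free relaxation assay: 1 U recombinant human Topo I with 0.5 µg supercoiled pBR322 in Topo I buffer (Tris-HCl pH 8.0, KCl, MgCl2, DTT, 0.1% BSA), 37 °C for 30 min. 10-HCPT and irinotecan as positive controls. Supercoiled, relaxed and nicked forms resolved on 0.8% agarose in TAE, 90 V for 2 h, ethidium bromide stained.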

SW1990 = assay: Antitumor activity against human SW1990 cells assessed as inhibition of cell growth measured after 48 hrs by MTT assay; format: functional, cell-based; conditions: SW1990, 48 h; how it was run: as §1
[3] = Aqueous solubility of the compound in 0.1 M Na2HPO4 solution at pH 7.4 incubated for 24 hrs by HPLC analysis; format: physicochemical; conditions: 0.1 M Na2HPO4 solution, pH 7.4
How it was run: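 Excess solid shaken in 0.2 mL 0.1 M phosphate buffer, pH 7.4, at 25 °C for 24 h, then filtered. Filtrate (100 µL) diluted to 1.5 mL and analysed by isocratic HPLC (CH3CN:H2O 40/60, 1.0 mL/min, 35 °C column, 254 nm). Concentration read from a calibration curve built from DMSO standards. Values are the mean of triplicate determinations, in mg/mL.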

[4] = Ratio of test compound solubility to camptothecin solubility in 0.1 M Na2HPO4 solution at pH 7.4 incubated for 24 hrs by HPLC analysis; format: physicochemical; conditions: buffer, pH 7.4, 24 h
[5] = Stability of compound in 10% phosphate buffer assessed as proportion of lactone form level at pH 7.4 measured after 48 hrs by HPLC analysis; format: physicochemical; conditions: read-out: Drug metabolism
How it was run: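 1.0 mg dissolved in 50 mL 0.1 M phosphate buffer, pH 7.4, and shaken at 37 °C. […] Lactone versus carboxylate (ring-opened) form quantified by HPLC area normalisation. Mean of triplicate determinations.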

[6] = target: T1, DNA topoisomerase 1 (Homo sapiens); assay: Inhibition of human recombinant Topoisomerase 1 using supercoiled pBR322 DNA as substrate at 50 uM incubated for 30 mins by ethidium bromide staining based agarose gel electrophoresis; how it was run: as §2

Structure (SMILES)	pIC50 (HepG2)	LD50 at 336 h [1] [mg/kg]	pIC50 (HEK293)	pIC50 (HCT-116)	inhibition [2]	pIC50 (SW1990)	solubility at 24 h [3] [µg/mL]	Ratio [4]	remaining at 48 h [5] [%]	inhibition [6]
CCc1c2c(nc3ccc(OC(=O)N4CCC(N5CCCCC5)CC4)cc13)-c1cc3c(c(=O)n1C2)COC(=O)[C@]3(O)CC [IRINOTECAN]	< 4.00	85.1	< 4.00	< 4.00	Active	< 4.00	–	–	–	–
CC[C@@]1(OC(=O)NCCOCCO[C@@H]2O[C@H](CO)[C@@H](O)[C@H](OC(N)=O)[C@@H]2O)C(=O)OCc2c1cc1n(c2=O)Cc2cc3ccccc3nc2-1	6.05	–	4.28	5.92	Active	5.28	16300 (≈ 23.8 mM)	2717	92	Active
CC[C@@]1(OC(=O)NCCOCCO[C@@H]2O[C@H](COC(C)=O)[C@H](OC(C)=O)[C@H](OC(C)=O)[C@H]2OC(C)=O)C(=O)OCc2c1cc1n(c2=O)Cc2cc3ccccc3nc2-1	5.25	–	< 4.00	5.46	Active	4.80	500 (≈ 0.617 mM)	–	91	Active
